Experiments:
Thyroid gland [1] = test: Biodistribution in 9L cells bearing Fischer 344 rat thyroid at 15 to 30 uCi, iv after 30 mins; type: ADME, organism-based; conditions: in vivo, 0.5 h
Outline: (§1)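 Male Fischer 344 rats (125–175 g) bearing intracranial 9L gliosarcoma implants; radioiodinated tracer (123I for S, 131I for R) purified in saline, given intravenously. Tissues harvested at 30, 60 or 120 min, radioactivity expressed as %ID/g (thyroid per organ). Groups: S study 5 rats per time; R study 5 at 30 min, 4 at 60 and 120 min.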

Blood [2] = test: Biodistribution in 9L cells bearing Fischer 344 rat blood at 15 to 30 uCi, iv after 30 mins; type: ADME, organism-based; conditions: in vivo, 0.5 h; outline: as §1
Kidney [3] = test: Biodistribution in 9L cells bearing Fischer 344 rat kidney at 15 to 30 uCi, iv after 120 mins; type: ADME, organism-based; conditions: in vivo, 2 h; outline: as §1
Kidney [4] = test: Biodistribution in 9L cells bearing Fischer 344 rat kidney at 15 to 30 uCi, iv after 30 mins; type: ADME, organism-based; conditions: in vivo, 0.5 h; outline: as §1
Testes [5] = test: Biodistribution in 9L cells bearing Fischer 344 rat testes at 15 to 30 uCi, iv after 60 mins; type: ADME, organism-based, Testis; conditions: in vivo, 1 h; outline: as §1
Liver [6] = test: Biodistribution in 9L cells bearing Fischer 344 rat liver at 15 to 30 uCi, iv after 30 mins; type: ADME, organism-based; conditions: in vivo, 0.5 h; outline: as §1
Pancreas [7] = test: Biodistribution in 9L cells bearing Fischer 344 rat pancreas at 15 to 30 uCi, iv after 120 mins; type: ADME, organism-based; conditions: in vivo, 2 h; outline: as §1
Blood [8] = test: Biodistribution in 9L cells bearing Fischer 344 rat blood at 15 to 30 uCi, iv after 120 mins; type: ADME, organism-based; conditions: in vivo, 2 h; outline: as §1
9L [9] = test: Drug uptake per 10^6 cells in rat 9L cells after 30 mins; type: ADME, cell-based; conditions: 0.5 h
Outline: (§2)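 Cultured rat 9L gliosarcoma cells incubated 30 min with 131I-labelled tracer, with or without A-type inhibitor N-MeAIB or L-type inhibitor BCH. Uptake expressed as percent of initial dose per 1 × 10^6 cells, normalized for dose and cell number. Inhibition compared to control by one-way ANOVA; SD shown.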

Spleen [10] = test: Biodistribution in 9L cells bearing Fischer 344 rat spleen at 15 to 30 uCi, iv after 120 mins; type: ADME, organism-based; conditions: in vivo, 2 h; outline: as §1
Lung [11] = test: Biodistribution in 9L cells bearing Fischer 344 rat lung at 15 to 30 uCi, iv after 120 mins; type: ADME, organism-based; conditions: in vivo, 2 h; outline: as §1
Brain [12] = test: Biodistribution in 9L cells bearing Fischer 344 rat brain at 15 to 30 uCi, iv after 60 mins; type: ADME, organism-based; conditions: in vivo, 1 h; outline: as §1
Muscle tissue [13] = test: Biodistribution in 9L cells bearing Fischer 344 rat muscle at 15 to 30 uCi, iv after 30 mins; type: ADME, organism-based; conditions: in vivo, 0.5 h; outline: as §1
Bone [14] = test: Biodistribution in 9L cells bearing Fischer 344 rat bone at 15 to 30 uCi, iv after 120 mins; type: ADME, organism-based, Bone element; conditions: in vivo, 2 h; outline: as §1
Liver [15] = test: Biodistribution in 9L cells bearing Fischer 344 rat liver at 15 to 30 uCi, iv after 60 mins; type: ADME, organism-based; conditions: in vivo, 1 h; outline: as §1
Pancreas [16] = test: Biodistribution in 9L cells bearing Fischer 344 rat pancreas at 15 to 30 uCi, iv after 30 mins; type: ADME, organism-based; conditions: in vivo, 0.5 h; outline: as §1
9L [17] = test: Drug uptake per 10^6 cells in rat 9L cells after 30 mins assessed as uptake inhibition in presence of N-methyl-alpha-aminoisobutyric acid relative to control; type: ADME, cell-based; design: scale not given: the % may be the effect or the level left; conditions: 0.5 h; outline: as §2
Brain [18] = test: Biodistribution in 9L cells bearing Fischer 344 rat brain at 15 to 30 uCi, iv after 120 mins; type: ADME, organism-based; conditions: in vivo, 2 h; outline: as §1
Nucleic Acid [19] = test: Ratio of drug level in tumor to brain in 9L cells bearing Fischer 344 rat at 15 to 30 uCi, iv after 30 mins; type: ADME, organism-based; conditions: in vivo, 0.5 h
Outline: (§3)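 Intracranial 9L gliosarcoma in male Fischer 344 rats (125–175 g). The 123I-labelled (S) or 131I-labelled (R) tracer was given iv in saline. Tumor and normal brain %ID/g were measured at 30, 60 or 120 min, and the ratio was taken from these. Groups were 5 per time for S, and 5/4/4 for R.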

Rattus norvegicus [20] = test: Biodistribution in 9L cells bearing Fischer 344 rat tumor at 15 to 30 uCi, iv after 120 mins; type: ADME, organism-based, Neoplasm; conditions: in vivo, 2 h; outline: as §1
Bone [21] = test: Biodistribution in 9L cells bearing Fischer 344 rat bone at 15 to 30 uCi, iv after 60 mins; type: ADME, organism-based, Bone element; conditions: in vivo, 1 h; outline: as §1
Nucleic Acid [22] = test: Ratio of drug level in tumor to brain in 9L cells bearing Fischer 344 rat at 15 to 30 uCi, iv after 120 mins; type: ADME, organism-based; conditions: in vivo, 2 h; outline: as §3
Rattus norvegicus [23] = test: Biodistribution in 9L cells bearing Fischer 344 rat tumor at 15 to 30 uCi, iv after 30 mins; type: ADME, organism-based, Neoplasm; conditions: in vivo, 0.5 h; outline: as §1
Rattus norvegicus [24] = test: Biodistribution in 9L cells bearing Fischer 344 rat tumor at 15 to 30 uCi, iv after 60 mins; type: ADME, organism-based, Neoplasm; conditions: in vivo, 1 h; outline: as §1
Nucleic Acid [25] = test: Ratio of drug level in tumor to brain in 9L cells bearing Fischer 344 rat at 15 to 30 uCi, iv after 60 mins; type: ADME, organism-based; conditions: in vivo, 1 h; outline: as §3
Muscle tissue [26] = test: Biodistribution in 9L cells bearing Fischer 344 rat muscle at 15 to 30 uCi, iv after 60 mins; type: ADME, organism-based; conditions: in vivo, 1 h; outline: as §1
Blood [27] = test: Biodistribution in 9L cells bearing Fischer 344 rat blood at 15 to 30 uCi, iv after 60 mins; type: ADME, organism-based; conditions: in vivo, 1 h; outline: as §1
Spleen [28] = test: Biodistribution in 9L cells bearing Fischer 344 rat spleen at 15 to 30 uCi, iv after 30 mins; type: ADME, organism-based; conditions: in vivo, 0.5 h; outline: as §1
Pancreas [29] = test: Biodistribution in 9L cells bearing Fischer 344 rat pancreas at 15 to 30 uCi, iv after 60 mins; type: ADME, organism-based; conditions: in vivo, 1 h; outline: as §1
Heart [30] = test: Biodistribution in 9L cells bearing Fischer 344 rat heart at 15 to 30 uCi, iv after 60 mins; type: ADME, organism-based; conditions: in vivo, 1 h; outline: as §1
Liver [31] = test: Biodistribution in 9L cells bearing Fischer 344 rat liver at 15 to 30 uCi, iv after 120 mins; type: ADME, organism-based; conditions: in vivo, 2 h; outline: as §1
Testes [32] = test: Biodistribution in 9L cells bearing Fischer 344 rat testes at 15 to 30 uCi, iv after 120 mins; type: ADME, organism-based, Testis; conditions: in vivo, 2 h; outline: as §1
Lung [33] = test: Biodistribution in 9L cells bearing Fischer 344 rat lung at 15 to 30 uCi, iv after 60 mins; type: ADME, organism-based; conditions: in vivo, 1 h; outline: as §1
Spleen [34] = test: Biodistribution in 9L cells bearing Fischer 344 rat spleen at 15 to 30 uCi, iv after 60 mins; type: ADME, organism-based; conditions: in vivo, 1 h; outline: as §1
Testes [35] = test: Biodistribution in 9L cells bearing Fischer 344 rat testes at 15 to 30 uCi, iv after 30 mins; type: ADME, organism-based, Testis; conditions: in vivo, 0.5 h; outline: as §1
Bone [36] = test: Biodistribution in 9L cells bearing Fischer 344 rat bone at 15 to 30 uCi, iv after 30 mins; type: ADME, organism-based, Bone element; conditions: in vivo, 0.5 h; outline: as §1
Thyroid gland [37] = test: Biodistribution in 9L cells bearing Fischer 344 rat thyroid at 15 to 30 uCi, iv after 60 mins; type: ADME, organism-based; conditions: in vivo, 1 h; outline: as §1
Heart [38] = test: Biodistribution in 9L cells bearing Fischer 344 rat heart at 15 to 30 uCi, iv after 120 mins; type: ADME, organism-based; conditions: in vivo, 2 h; outline: as §1
Thyroid gland [39] = test: Biodistribution in 9L cells bearing Fischer 344 rat thyroid at 15 to 30 uCi, iv after 120 mins; type: ADME, organism-based; conditions: in vivo, 2 h; outline: as §1
Lung [40] = test: Biodistribution in 9L cells bearing Fischer 344 rat lung at 15 to 30 uCi, iv after 30 mins; type: ADME, organism-based; conditions: in vivo, 0.5 h; outline: as §1
Muscle tissue [41] = test: Biodistribution in 9L cells bearing Fischer 344 rat muscle at 15 to 30 uCi, iv after 120 mins; type: ADME, organism-based; conditions: in vivo, 2 h; outline: as §1
Kidney [42] = test: Biodistribution in 9L cells bearing Fischer 344 rat kidney at 15 to 30 uCi, iv after 60 mins; type: ADME, organism-based; conditions: in vivo, 1 h; outline: as §1
Brain [43] = test: Biodistribution in 9L cells bearing Fischer 344 rat brain at 15 to 30 uCi, iv after 30 mins; type: ADME, organism-based; conditions: in vivo, 0.5 h; outline: as §1
Heart [44] = test: Biodistribution in 9L cells bearing Fischer 344 rat heart at 15 to 30 uCi, iv after 30 mins; type: ADME, organism-based; conditions: in vivo, 0.5 h; outline: as §1

- Drug uptake (Thyroid gland [1]): 0.16 %ID/organ
- Drug uptake (Blood [2]): 1.33 % ID/g
- Drug uptake (Kidney [3]): 18.4 % ID/g
- Drug uptake (Kidney [4]): 24 % ID/g
- Drug uptake (Testes [5]): 0.58 % ID/g
- Drug uptake (Liver [6]): 1.62 % ID/g
- Drug uptake (Pancreas [7]): 7.7 % ID/g
- Drug uptake (Blood [8]): 1.03 % ID/g
- Drug uptake (9L [9]): 0.35 %ID
- Drug uptake (Spleen [10]): 1.08 % ID/g
- Drug uptake (Lung [11]): 0.98 % ID/g
- Drug uptake (Brain [12]): 0.091 % ID/g
- Drug uptake (Muscle tissue [13]): 1.35 % ID/g
- Drug uptake (Bone [14]): 0.64 % ID/g
- Drug uptake (Liver [15]): 1.62 % ID/g
- Drug uptake (Pancreas [16]): 11.9 % ID/g
- Activity (9L [17]): 85%
- Drug uptake (Brain [18]): 0.096 % ID/g
- Ratio (Nucleic Acid [19]): 81
- Drug uptake (Rattus norvegicus [20]): 6.84 % ID/g
- Drug uptake (Bone [21]): 0.74 % ID/g
- Ratio (Nucleic Acid [22]): 71
- Drug uptake (Rattus norvegicus [23]): 4.7 % ID/g
- Drug uptake (Rattus norvegicus [24]): 6.81 % ID/g
- Ratio (Nucleic Acid [25]): 75
- Drug uptake (Muscle tissue [26]): 1.7 % ID/g
- Drug uptake (Blood [27]): 1.22 % ID/g
- Drug uptake (Spleen [28]): 1.54 % ID/g
- Drug uptake (Pancreas [29]): 10.7 % ID/g
- Drug uptake (Heart [30]): 1.4 % ID/g
- Drug uptake (Liver [31]): 1.27 % ID/g
- Drug uptake (Testes [32]): 0.64 % ID/g
- Drug uptake (Lung [33]): 1.41 % ID/g
- Drug uptake (Spleen [34]): 1.73 % ID/g
- Drug uptake (Testes [35]): 0.49 % ID/g
- Drug uptake (Bone [36]): 0.51 % ID/g
- Drug uptake (Thyroid gland [37]): 0.24 %ID/organ
- Drug uptake (Heart [38]): 1.2 % ID/g
- Drug uptake (Thyroid gland [39]): 0.18 %ID/organ
- Drug uptake (Lung [40]): 1.24 % ID/g
- Drug uptake (Muscle tissue [41]): 1.26 % ID/g
- Drug uptake (Kidney [42]): 22.9 % ID/g
- Drug uptake (Brain [43]): 0.058 % ID/g
- Drug uptake (Heart [44]): 1.31 % ID/g
Compound: C[C@](N)(/C=C/[123I])C(=O)O
